The full list was thinned out, with hits kept by preference.
Dyrk1A ADPGlo: inhibitors of rat Dyrk1A kinase; Q63470; ADP-Glo luminescence, NFATc1 peptide; inhibition, % at 12.5 µM; hit rate 0.43% among 310,000; in the data active = inhibition above about 50%
CDK5 inh: blocks human CDK5/p35 kinase activity; Q00535+Q15078; AID 488839; Recombinant CDK5/p35, ADP-Glo luminescence, 60 min; inhibition, % at 10 µM; hit rate 0.01% among 330,000;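 active = highest replicate inhibition of at least 50% and at least 75% of replicates reaching 50%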
STK33 inh: human STK33 kinase inhibition; Q9BYT3; inhibition, % at 10 µM; hit rate 0.073% among 320,000; AID 2661; purified STK33, MBP phosphorylation, ADP-Glo luminescence;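 active = inhibition at or above 25%, using the most active replicate where run in duplicate; inactive = inhibition below 25%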
Target sequence (Q9BYT3 whole entry, looked up): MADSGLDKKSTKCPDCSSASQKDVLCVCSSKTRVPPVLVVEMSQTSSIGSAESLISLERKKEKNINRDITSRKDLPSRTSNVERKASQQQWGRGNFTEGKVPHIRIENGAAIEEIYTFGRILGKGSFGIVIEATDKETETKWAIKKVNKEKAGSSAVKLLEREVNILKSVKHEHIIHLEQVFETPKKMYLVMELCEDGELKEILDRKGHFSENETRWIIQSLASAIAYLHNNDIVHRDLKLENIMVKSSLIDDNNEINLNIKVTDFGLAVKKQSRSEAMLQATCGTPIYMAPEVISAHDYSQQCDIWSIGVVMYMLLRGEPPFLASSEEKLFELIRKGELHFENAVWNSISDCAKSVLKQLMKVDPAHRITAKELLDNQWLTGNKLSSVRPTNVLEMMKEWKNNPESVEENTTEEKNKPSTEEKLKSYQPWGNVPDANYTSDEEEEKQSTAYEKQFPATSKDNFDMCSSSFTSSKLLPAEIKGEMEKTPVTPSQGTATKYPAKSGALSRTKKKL
GSK3beta inhib: human GSK3beta kinase inhibition. P49841. hit rate 0.038% among 300,000. AID 2097. activity score (negative = inhibition), % at 10 µM. GST-GSK3beta kinase, ADP-Glo luminescence, 60 min; stronger effect = lower value;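 active = more than half of replicate wells score below -50%, meaning over 50% inhibition versus plate controls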
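Test system: GST-tagged human GSK3beta kinase, cell-free; evaluation: activity score scaled between in-plate DMSO and GW8510 controls; measured by: ADP-Glo luminescence; incubation: 60 min reaction, RT; benchmarks: DMSO and 20 µM GW8510; reagent: peptide substrate plus 25 µM ATP (final); medium: Tris/MgCl2 kinase buffer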
GSK3 alpha inh: blocks human GSK-3 alpha kinase; P49840; ADP-Glo luminescence, 60 min; inhibition, % at 10 µM; hit rate 0.1% among 320,000;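 active = more than half of replicates show inhibition above 20%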;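 note: GST-tagged GSK-3 alpha with peptide substrate and 25 µM ATP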
Dyrk1A artifact: counter-screen for Dyrk1A inhibitors: ADP-Glo luciferase artifacts | ADP-Glo luciferase artifact assay, no Dyrk1A, luminescence | 1,300 tested, under 10 active | AC50, µM (top dose mostly 12 µM) | shares compounds with Dyrk1A ADPGlo;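 active = fitted half-maximal dose AC50 no more than ten times the top valid tested dose, with luminescence dropping as dose rises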
Each line names hits and unclear results; the compound was inactive in the other large screens (follow-up assays come after a bar, where shown).

O=C1NC(=S)S/C1=C/c1ccc(Oc2cnccn2)cc1	Dyrk1A ADPGlo 64.5 | Dyrk1A artifact inactive
CN(C)CCCOC(=O)COc1ccc(Br)cc1	Dyrk1A ADPGlo 68 | Dyrk1A artifact inactive
COc1ccccc1N=c1oc2cc(O)ccc2cc1C(N)=O	Dyrk1A ADPGlo 93, STK33 inh 37, GSK3 alpha inh 61 | Dyrk1A artifact inactive
CCOC(=O)c1ccc2ncc(C(=O)OCC)c(Nc3ccc(N4CCOCC4)cc3)c2c1	Dyrk1A ADPGlo 65 | Dyrk1A artifact inactive
Nc1cc2ccncc2c2ccccc12	Dyrk1A ADPGlo 73 | Dyrk1A artifact inactive
O=[N+]([O-])c1cc(/C=N/O)ccc1Oc1ccccc1Cl	Dyrk1A ADPGlo 61, GSK3beta inhib -52, GSK3 alpha inh 65 | Dyrk1A artifact inactive
COc1ccccc1N(C)S(=O)(=O)c1ccc(C(=O)NC2=NCCS2)cc1	none
Cc1ccccc1Cn1c(-c2cncs2)nc2ccccc21	none
O=C1CCCc2c1[nH]c1ccccc21	none
CCN(C(=O)CSc1nc2cc(C(=O)OC)ccc2c(=O)n1Cc1ccco1)c1cccc(C)c1	none
Oc1ccc(C2=Nn3c(nnc3-c3ccco3)SC2)cc1O	Dyrk1A ADPGlo 79 (no result: GSK3 alpha inh) | Dyrk1A artifact inactive
O=Cc1ccc(Oc2cnccn2)cc1	none (no result: GSK3 alpha inh)
Nc1nonc1-n1nnc(C(=O)N/N=C/c2ccccc2)c1CN1CCc2ccccc21	none
C/C(=N/Nc1ccnc2cc(Cl)ccc12)c1ccc(O)cc1	STK33 inh 32
O=C(C[C@@H]1C/C=C/CCCC(=O)O[C@H](c2ccccc2)CNC1=O)N[C@H](CO)Cc1ccccc1	none (no result: GSK3beta inhib)
CCOC(=O)CC(=O)CSc1ccc2nnc(-c3ccc(F)cc3)n2n1	none
CCC(C)CCN1C(Nc2ccccc2)=NC[C@@H]1Cc1ccccc1 (stereo partly drawn)	Dyrk1A ADPGlo 57 | Dyrk1A artifact inactive
COc1cccc(CNC(=O)CCCc2cn(C)c3ccccc23)c1	none
Oc1c(Cl)cc(Cl)cc1C1=NNC(c2ccc(Cl)cc2)C1 (stereo not drawn)	none (no result: STK33 inh, GSK3beta inhib, GSK3 alpha inh)
CCOC(=O)COc1nc(Nc2ccccc2C)nc(N(C)C)n1	none
C(=N\NC1=Nc2cccc3cccc1c23)/c1cccnc1	none
Clc1c(Cl)c(Cl)c2n[nH]nc2c1Cl	Dyrk1A ADPGlo 80 | Dyrk1A artifact inactive
O=C(O)COc1ccc(/C=C/c2nc3ccc([N+](=O)[O-])cc3s2)cc1	Dyrk1A ADPGlo 87.3 | Dyrk1A artifact inactive
COC(=O)c1cc(C)sc1NC(=O)C1C2C=CC(CC2)C1C(=O)O (stereo not drawn)	none
Cc1ccc2c(c1)C(=C(C#N)C#N)CCN2	Dyrk1A ADPGlo 61 (no result: STK33 inh, GSK3beta inhib, GSK3 alpha inh) | Dyrk1A artifact inactive
Cc1cccc(OCc2nnc(NC(=O)Cc3cccs3)s2)c1	none
O=C(Nc1ccncc1)c1c(Cl)cccc1Cl	none (no result: GSK3beta inhib)
O=C(NC1CCCCCC1)C1CCCN(S(=O)(=O)c2cnc[nH]2)C1 (stereo not drawn)	none
COc1cc(C(=O)Nc2cccc(-c3nncn3C)c2)cc(OC)c1OC	Dyrk1A ADPGlo 77 | Dyrk1A artifact inactive
O=C(c1ccc(Cl)c(Cl)c1)N1CCC(=O)N(C(COCc2cccc(C(F)(F)F)c2)Cc2ccccc2)CC1 (stereo not drawn)	Dyrk1A ADPGlo 53.1 | Dyrk1A artifact inactive
COc1ccc(N/C=C2\CCc3ccccc3C2=O)cc1	none
Cc1ccc2nc(-c3ccc(NS(=O)(=O)c4ccc(F)cc4)cc3)sc2c1	none
O=C(COC(=O)c1cccs1)c1ccc2c(c1)OCCO2	none
O=[N+]([O-])c1ccc(O)c(C=NNc2ccc(S(=O)(=O)O)cc2)c1	Dyrk1A ADPGlo 73 (no result: STK33 inh, GSK3beta inhib, GSK3 alpha inh) | Dyrk1A artifact inactive
Cc1nc2c(ccc3nc(NC(=O)Cc4ccccc4)sc32)s1	Dyrk1A ADPGlo 68 | Dyrk1A artifact inactive
CCO/C(=C/c1sc2ccc(OC)cc2[n+]1CCCS(=O)(=O)[O-])CC	Dyrk1A ADPGlo 57 | Dyrk1A artifact inactive
CCOc1ccc(C2CC(c3cccc(OC)c3)Nc3nc(N)nn32)cc1 (stereo not drawn)	Dyrk1A ADPGlo 58 (no result: GSK3 alpha inh) | Dyrk1A artifact inactive
COc1ccc(C=C2C(=O)c3ccccc3C2=O)cc1O	Dyrk1A ADPGlo 84 | Dyrk1A artifact inactive
O=C(O)c1ccc2nc(CO)[nH]c2c1	none
CC(C(=O)NC(N)=O)N1C(=O)NC(c2ccccc2)(c2ccccc2)C1=O (stereo not drawn)	none
O=C(O)Cc1ccc(N=Nc2c(O)c(C(=O)O)cc3ccccc23)cc1	none
Cc1c(Br)c(=O)oc2c(Br)c(O)ccc12	Dyrk1A ADPGlo 77 | Dyrk1A artifact inactive
Cn1nnnc1Sc1ncnc2scc(-c3ccc([N+](=O)[O-])cc3)c12	none (no result: GSK3beta inhib)
